Measurements from ChEMBL document CHEMBL1123681, “Molecular modification of anticholinergics as probes for muscarinic receptors. 2. Amino esters of alpha-methyltropic acid” (J Med Chem, 1987).

What was measured:
Rattus norvegicus [1] = organism: Rattus norvegicus; experiment: Relative potency with respect to (+/-)-3-Hydroxy-2-methyl-2-phenyl-propionic acid 2-diethylamino-ethyl ester in isolated rat ileum preparation; assay type: functional
ileum (Cavia porcellus) = experiment: Antispasmodic activity was calculated as molar concentration of antagonist that inhibited 50% of a standard contraction response from isolated guinea pig ileum preparation; conditions: read-out: ID50 (the source's name)
Cavia porcellus [2] = organism: Cavia porcellus; experiment: Ability to inhibit 50% standard contraction response of the guinea pig ileal tissue was measured with increasing concentrations of Acetylcholine (ACh) in the tissue bath; assay type: functional
Rattus norvegicus [3] = organism: Rattus norvegicus; experiment: Antispasmodic activity was calculated as molar concentration of antagonist that inhibited 50% of a standard contraction response from isolated rat ileum preparation; assay type: functional; conditions: read-out: ID50 (the source's name)
Rattus norvegicus [4] = organism: Rattus norvegicus; experiment: (§1) Antispasmodic activity was measured as uM); assay type: functional
Rattus norvegicus [5] = organism: Rattus norvegicus; experiment: as §1; assay type: functional; remark: listed apart in the source
Rattus norvegicus [6] = organism: Rattus norvegicus; experiment: as §1; assay type: functional; remark: listed apart in the source
Rattus norvegicus [7] = organism: Rattus norvegicus; experiment: Antispasmodic activity calculated as ability of compound to block ACh-induced contractions of the ileum and expressed as pA2; assay type: functional, organism-based; conditions: for Kb: Rattus norvegicus, Ileum, read-out: pA2 (converted)
Procedure, shortened: (§2)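 Ileum from overnight-fasted rats killed by cervical dislocation, suspended in aerated Tyrode solution and recorded via force-displacement transducer. Contractions measured across increasing ACh concentrations, then ACh responses with antagonist present. pA2 derived by the Ariens–van Rossum method as the mean from linear regression of two or more experiments at four or more dose levels. ID50 is the molar antagonist concentration inhibiting 50% of a standard contraction.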

Cavia porcellus [8] = organism: Cavia porcellus; experiment: Ability to inhibit 50% standard contraction response of the guinea pig ileal tissue was measured with increasing concentrations of Acetylcholine (ACh) in the tissue bath
Rattus norvegicus [9] = organism: Rattus norvegicus; experiment: Antispasmodic activity was measured as percent reduction in rat ileum contraction against 300 ug/mL barium chloride 3 ug/mL (6.4X 10E-6 uM); assay type: functional
Procedure, shortened: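 Rat ileum strips in a tissue bath were contracted with a standard BaCl2 dose (300 μg/mL), chosen from a preliminary dose-response, then washed back to baseline. Test compound was added and equilibrated for 10 min. Without washout, the same BaCl2 dose was given again. Percent inhibition was taken from the contraction before versus after compound.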

Cavia porcellus [10] = organism: Cavia porcellus; experiment: Antispasmodic activity was determined from isolated guinea pig ileum preparation
Rattus norvegicus [11] = organism: Rattus norvegicus; experiment: Antispasmodic activity was calculated according to Ariens and van Rossum from isolated rat ileum preparations; assay type: functional; conditions: read-out: pA2 (converted); procedure, shortened: as §2
Rattus norvegicus [12] = organism: Rattus norvegicus; experiment: Antispasmodic activity was measured as percent reduction in rat ileum contraction against 300 ug/mL barium chloride 0.5 ug/mL (1.5 X 10E-6 uM); assay type: functional
Procedure, shortened: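 Ileum strips from overnight-fasted rats killed by cervical dislocation, held in a tissue bath with force-displacement transducer recording. BaCl2 at 300 µg/mL, a standard dose set by a preliminary dose-response study, induced contraction; tissue washed back to baseline. Test agent equilibrated 10 min, then the same BaCl2 dose was added without washout. Percent inhibition was taken from contraction before versus after agent.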

Row | SMILES | IC50 (Rattus norvegicus [3]; Rattus norvegicus, Ileum) | IC50 (Rattus norvegicus [3]) | Relative potency (Rattus norvegicus [1]) | Kb (Rattus norvegicus [7]) | pA2 (Rattus norvegicus [7]) | further results
1 | CCN(CC)CCOC(=O)C(C)(COC(C)=O)c1ccccc1.Cl (stereo unspecified) | – | – | 0.8 | – | – | IC50 (ileum (Cavia porcellus)): 394 nM
2 | CCN(CC)CCOC(=O)C(C)(CF)c1ccccc1.Cl (stereo unspecified) | 301 nM | – | 1.04 | 302 nM | – | ID50 (Cavia porcellus [2]): 411 nM; Inhibition (Rattus norvegicus [4]): 24%; Inhibition (Rattus norvegicus [5]): 35.7%; Inhibition (Rattus norvegicus [6]): 15.7%
3 | CCN(CC)CCOC(=O)C(C)(COS(=O)(=O)c1ccc(C)cc1)c1ccccc1.Cl (racemic) | – | 38.9 nM | 8.07 | – | 7.41 | Inhibition (Rattus norvegicus [9]): 33%
4 | CCN(CC)CCOC(=O)C(C)(COS(=O)(=O)c1ccc(C)cc1)c1ccccc1.Cl (stereo in doubt; 2a) | – | 31 nM | 10.13 | – | 7.51 | –
5 | CCN(CC)CCOC(=O)C(C)(COS(=O)(=O)c1ccc(C)cc1)c1ccccc1.Cl (stereo in doubt; 2b) | – | 172 nM | 1.83 | – | 6.77 | –
6 | CN1[C@@H]2CC[C@H]1C[C@@H](OC(=O)C(CO)c1ccccc1)C2 (stereo partly specified) [ATROPINE] | – | – | – | – | – | Inhibition (Rattus norvegicus [12]): 5.9%

Now from value to molecule, other results behind:

Row | IC50 (Rattus norvegicus [3]; Rattus norvegicus, Ileum) | IC50 (Rattus norvegicus [3]) | SMILES | Relative potency (Rattus norvegicus [1]) | Kb (Rattus norvegicus [7]) | pA2 (Rattus norvegicus [7]) | further results
7 | 554 nM | – | CCN(CC)CCOC(=O)C(C)(CCl)c1ccccc1.Cl (stereo unspecified) | 0.57 | 550 nM | – | ID50 (Cavia porcellus [8]): 1170 nM
8 | 38.7 nM | – | CCN(CC)CCOC(=O)C(C)(CI)c1ccccc1.Cl (stereo unspecified) | 8.11 | 38.9 nM | – | –
9 | 127 nM | – | CCN(CC)CCOC(=O)C(C)(CBr)c1ccccc1.Cl (stereo unspecified) | 2.47 | 126 nM | – | –
10 | – | 314 nM | CCN(CC)CCOC(=O)C(C)(CO)c1ccccc1.Cl (racemic) | – | – | 6.5 | ID50 (Cavia porcellus [2]): 483 nM
11 | – | 1140 nM | CCN(CC)CCOC(=O)C(C)(CO)c1ccccc1.Cl (single isomer, unassigned; (+)) | 0.27 | – | 5.94 | Log K (Cavia porcellus [10]): 6.13
12 | – | 16.3 nM | CCN(CC)CCOC(=O)C(C)(CO)c1ccccc1.Cl (single isomer, unassigned; (-)) | 19.26 | – | – | Log K (Cavia porcellus [10]): 7.996; Kb (Rattus norvegicus [11]): 16.2 nM
